Data set [1] can be described thus: Retention time of the compound measured over 30 mins at flow rate of 1 mL/min by HPLC. The format is physicochemical. As to conditions: 0.5 h. An outline of the steps:
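Reversed-phase analytical HPLC or LC−MS on a SymmetryShield RP18 column (5 μm, 4.6 × 150 mm). Gradient 10−60% B over 30 min at 1 mL/min; A = 0.1% TFA in water, B = 0.1% TFA in acetonitrile.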

Data set [2] has as its target Sodium channel protein type 9 subunit alpha (Homo sapiens, UniProt Q15858). Put plainly: Inhibition of human Nav1.7 expressed in HEK-293 cells at -130 to -110 mV holding potential by whole-cell voltage clamp analysis. It is filed as cell-based, HEK293.
A short description of data set [3]: Retention time of the compound measured over 15 mins at flow rate of 1 mL/min by HPLC.
In a further data set the test system is HEK293. The data set is described as follows: Selectivity ratio of IC50 for rat Nav1.2 expressed in HEK-293 cells to IC50 for human Nav1.7 expressed in HEK-293 cells. It is filed as cell-based.

Residues, ends and D or L forms follow the SMILES beside them.

Sequence of Sodium channel protein type 9 subunit alpha (Q15858 whole entry): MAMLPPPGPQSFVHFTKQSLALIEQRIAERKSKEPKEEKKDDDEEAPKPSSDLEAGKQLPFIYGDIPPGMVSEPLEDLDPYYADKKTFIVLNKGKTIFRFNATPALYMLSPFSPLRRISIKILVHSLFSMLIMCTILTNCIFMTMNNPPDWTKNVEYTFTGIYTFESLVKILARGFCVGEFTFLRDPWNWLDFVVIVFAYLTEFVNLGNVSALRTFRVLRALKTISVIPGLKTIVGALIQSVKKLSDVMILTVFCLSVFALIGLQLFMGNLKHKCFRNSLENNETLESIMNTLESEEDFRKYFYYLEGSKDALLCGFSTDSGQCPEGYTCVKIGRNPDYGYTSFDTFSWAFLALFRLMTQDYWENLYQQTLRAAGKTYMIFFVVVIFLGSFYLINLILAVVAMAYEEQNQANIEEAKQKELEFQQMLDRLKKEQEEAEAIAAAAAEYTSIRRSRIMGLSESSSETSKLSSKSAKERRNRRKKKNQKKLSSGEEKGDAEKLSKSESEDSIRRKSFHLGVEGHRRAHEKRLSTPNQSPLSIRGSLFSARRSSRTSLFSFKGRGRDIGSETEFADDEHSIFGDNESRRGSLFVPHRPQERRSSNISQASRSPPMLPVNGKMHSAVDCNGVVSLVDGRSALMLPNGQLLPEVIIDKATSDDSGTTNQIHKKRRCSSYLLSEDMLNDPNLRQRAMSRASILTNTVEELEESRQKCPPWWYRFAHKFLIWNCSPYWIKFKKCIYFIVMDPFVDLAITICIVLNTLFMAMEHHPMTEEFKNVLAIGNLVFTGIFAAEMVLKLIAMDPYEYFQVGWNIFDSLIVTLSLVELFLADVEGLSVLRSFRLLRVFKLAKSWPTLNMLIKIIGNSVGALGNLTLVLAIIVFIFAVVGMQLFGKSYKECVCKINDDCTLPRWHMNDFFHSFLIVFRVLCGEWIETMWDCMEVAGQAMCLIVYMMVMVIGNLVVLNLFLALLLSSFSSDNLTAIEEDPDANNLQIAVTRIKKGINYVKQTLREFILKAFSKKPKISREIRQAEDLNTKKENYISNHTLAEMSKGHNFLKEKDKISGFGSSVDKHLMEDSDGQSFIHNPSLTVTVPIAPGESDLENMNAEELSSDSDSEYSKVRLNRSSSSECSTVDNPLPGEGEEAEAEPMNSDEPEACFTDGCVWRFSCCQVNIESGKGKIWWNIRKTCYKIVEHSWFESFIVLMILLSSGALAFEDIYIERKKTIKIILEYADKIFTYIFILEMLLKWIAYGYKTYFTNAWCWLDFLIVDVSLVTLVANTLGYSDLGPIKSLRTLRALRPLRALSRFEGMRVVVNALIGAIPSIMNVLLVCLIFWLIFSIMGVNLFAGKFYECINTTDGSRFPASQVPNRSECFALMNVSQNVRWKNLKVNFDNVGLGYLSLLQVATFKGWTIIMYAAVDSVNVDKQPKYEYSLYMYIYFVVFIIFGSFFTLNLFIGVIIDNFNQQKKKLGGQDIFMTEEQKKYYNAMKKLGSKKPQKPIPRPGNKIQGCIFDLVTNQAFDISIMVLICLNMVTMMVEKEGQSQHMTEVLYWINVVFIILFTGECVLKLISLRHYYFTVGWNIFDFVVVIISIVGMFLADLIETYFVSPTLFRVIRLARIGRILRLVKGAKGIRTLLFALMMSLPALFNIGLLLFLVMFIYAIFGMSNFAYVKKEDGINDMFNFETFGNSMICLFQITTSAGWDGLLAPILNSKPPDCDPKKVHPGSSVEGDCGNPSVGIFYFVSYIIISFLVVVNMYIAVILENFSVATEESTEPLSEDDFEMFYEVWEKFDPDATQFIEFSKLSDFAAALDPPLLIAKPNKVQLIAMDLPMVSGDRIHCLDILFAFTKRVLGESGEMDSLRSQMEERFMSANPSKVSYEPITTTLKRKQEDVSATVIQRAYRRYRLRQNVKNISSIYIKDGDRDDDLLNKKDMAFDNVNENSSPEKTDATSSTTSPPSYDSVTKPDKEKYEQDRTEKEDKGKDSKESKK

Regarding `CC[C@H](C)[C@H](NC(=O)[C@@H](NC(=O)[C@H](CCCCN)NC(=O)[C@H](CCCCN)NC(=O)[C@H](CCCCN)NC(=O)[C@@H]1CSSC[C@@H]2NC(=O)[C@H](CCCCN)NC(=O)[C@H](CCCNC(=N)N)NC(=O)[C@H](C)NC(=O)[C@H](CO)NC(=O)[C@H](CC(=O)O)NC(=O)[C@@H]3CSSC[C@H](NC(=O)[C@H](C(C)C)NC(=O)[C@H](CC(C)C)NC(=O)CNC(=O)[C@H](CCC(=O)O)NC(=O)[C@H](CSSC[C@H](NC(=O)[C@@H](N)Cc4ccc(O)cc4)C(=O)N[C@@H](CCC(N)=O)C(=O)N[C@@H](CCCCN)C(=O)N[C@@H](Cc4c[nH]c5ccccc45)C(=O)N[C@@H](CCSC)C(=O)N[C@@H](Cc4c[nH]c5ccccc45)C(=O)N[C@@H]([C@@H](C)O)C(=O)N3)NC2=O)C(=O)N[C@@H](CCCNC(=N)N)C(=O)N[C@@H](CC(C)C)C(=O)N[C@@H](Cc2c[nH]c3ccccc23)C(=O)N1)C(C)C)C(=O)O` (HELM PEPTIDE1{Y.C.Q.K.W.M.W.T.C.D.S.A.R.K.C.C.E.G.L.V.C.R.L.W.C.K.K.K.V.I}$PEPTIDE1,PEPTIDE1,2:R3-16:R3|PEPTIDE1,PEPTIDE1,9:R3-21:R3|PEPTIDE1,PEPTIDE1,15:R3-25:R3$$$V2.0), the Retention_time is given as 14.79 min in data set [1] and 9 min in data set [3]. This compound also displayed an IC50 in data set [2] of 4 nM.
As to `CSCC[C@@H]1NC(=O)[C@H](Cc2c[nH]c3ccccc23)NC(=O)[C@H](CCCCN)NC(=O)[C@H](CCC(N)=O)NC(=O)[C@@H](NC(=O)[C@@H](N)Cc2ccc(O)cc2)CSSC[C@@H]2NC(=O)[C@@H]3CSSC[C@@H](C(=O)N[C@@H](CCCCN)C(=O)N[C@@H](CCCCN)C(=O)N[C@@H](CCCCN)C(=O)N[C@@H](CC(C)C)C(=O)N[C@@H](Cc4c[nH]c5ccccc45)C(=O)O)NC(=O)[C@H](Cc4c[nH]c5ccccc45)NC(=O)[C@H](CC(C)C)NC(=O)[C@H](CCCNC(=N)N)NC(=O)[C@H](CSSC[C@H](NC(=O)[C@H]([C@@H](C)O)NC(=O)[C@H](Cc4c[nH]c5ccccc45)NC1=O)C(=O)N[C@@H](CC(=O)O)C(=O)N[C@@H](CCC(=O)O)C(=O)N[C@@H](CCC(=O)O)C(=O)N[C@@H](CCCNC(=N)N)C(=O)N[C@@H](CCCCN)C(=O)N3)NC(=O)[C@H](C(C)C)NC(=O)[C@H](CC(C)C)NC(=O)CNC(=O)[C@H](CCC(=O)O)NC2=O` (HELM PEPTIDE1{Y.C.Q.K.W.M.W.T.C.D.E.E.R.K.C.C.E.G.L.V.C.R.L.W.C.K.K.K.L.W}$PEPTIDE1,PEPTIDE1,2:R3-16:R3|PEPTIDE1,PEPTIDE1,9:R3-21:R3|PEPTIDE1,PEPTIDE1,15:R3-25:R3$$$V2.0), the Retention_time in data set [1] turned out to be 14.78 min; in data set [3] it was 8.66 min. The compound further came in with an IC50 in data set [2] of 293 nM.
As to `[H][C@]12CSSC[C@@H](C(=O)N[C@@H](CCCCN)C(=O)N[C@@H](CCCCN)C(=O)N[C@H](C(=O)N[C@@H](CC(C)C)C(=O)N[C@@H](Cc3c[nH]c4ccccc34)C(=O)O)[C@@H](C)CC)NC(=O)[C@H](Cc3c[nH]c4ccccc34)NC(=O)[C@H](CC(C)C)NC(=O)[C@H](CCCNC(=N)N)NC(=O)[C@]3([H])CSSC[C@]([H])(NC(=O)[C@]([H])([C@@H](C)O)NC(=O)[C@H](Cc4c[nH]c5ccccc45)NC(=O)[C@H](CCSC)NC(=O)[C@H](Cc4c[nH]c5ccccc45)NC(=O)[C@H](CCCCN)NC(=O)[C@H](CCC(N)=O)NC(=O)[C@@H](NC(=O)[C@@H](N)Cc4ccc(O)cc4)CSSC[C@]([H])(NC1=O)C(=O)N[C@@H](CCC(=O)O)C(=O)NCC(=O)N[C@@H](CC(C)C)C(=O)N[C@@H](C(C)C)C(=O)N3)C(=O)N[C@@H](CC(=O)O)C(=O)N[C@@H](CO)C(=O)N[C@@H](C)C(=O)N[C@@H](CCCNC(=N)N)C(=O)N[C@@H](CCCCN)C(=O)N2` (HELM PEPTIDE1{Y.C.Q.K.W.M.W.T.C.D.S.A.R.K.C.C.E.G.L.V.C.R.L.W.C.K.K.I.L.W}$PEPTIDE1,PEPTIDE1,2:R3-16:R3|PEPTIDE1,PEPTIDE1,9:R3-21:R3|PEPTIDE1,PEPTIDE1,15:R3-25:R3$$$V2.0), the Retention_time in data set [1] came out at 15.95 min; in data set [3] it was 9.54 min. Also, the Ratio IC50 in the data set with HEK293 was determined as 20.
As for `CSCC[C@@H]1NC(=O)[C@H](Cc2c[nH]c3ccccc23)NC(=O)[C@H](CCCCN)NC(=O)[C@H](CCC(N)=O)NC(=O)[C@@H](NC(=O)[C@@H](N)Cc2ccc(O)cc2)CSSC[C@@H]2NC(=O)[C@@H]3CSSC[C@@H](C(=O)N[C@@H](CCCCN)C(=O)N[C@@H](CCCCN)C(=O)N[C@@H](CCCCN)C(=O)N(C)[C@@H](CC(C)C)C(=O)N[C@@H](Cc4c[nH]c5ccccc45)C(=O)O)NC(=O)[C@H](Cc4c[nH]c5ccccc45)NC(=O)[C@H](CC(C)C)NC(=O)[C@H](CCCNC(=N)N)NC(=O)[C@H](CSSC[C@H](NC(=O)[C@H]([C@@H](C)O)NC(=O)[C@H](Cc4c[nH]c5ccccc45)NC1=O)C(=O)N[C@@H](CC(=O)O)C(=O)N[C@@H](CO)C(=O)N[C@@H](C)C(=O)N[C@@H](CCCNC(=N)N)C(=O)N[C@@H](CCCCN)C(=O)N3)NC(=O)[C@H](C(C)C)NC(=O)[C@H](CC(C)C)NC(=O)CNC(=O)[C@H](CCC(=O)O)NC2=O` (HELM PEPTIDE1{Y.C.Q.K.W.M.W.T.C.D.S.A.R.K.C.C.E.G.L.V.C.R.L.W.C.K.K.K.[meL].W}$PEPTIDE1,PEPTIDE1,2:R3-16:R3|PEPTIDE1,PEPTIDE1,9:R3-21:R3|PEPTIDE1,PEPTIDE1,15:R3-25:R3$$$V2.0), the Retention_time was 15.1 min in data set [1] and 9.04 min in data set [3]. Besides, the Ratio IC50 in the data set on HEK293 amounted to 2.8.
`CC[C@H](C)[C@H](NC(=O)[C@@H](NC(=O)[C@H](CCCCN)NC(=O)[C@H](CCCCN)NC(=O)[C@@H]1CSSC[C@@H]2NC(=O)[C@H](CCCCN)NC(=O)[C@H](CCCNC(=N)N)NC(=O)[C@H](CCC(=O)O)NC(=O)[C@H](CO)NC(=O)[C@H](CC(=O)O)NC(=O)[C@@H]3CSSC[C@H](NC(=O)[C@H](C(C)C)NC(=O)[C@H](CCSC)NC(=O)CNC(=O)[C@H](CCC(=O)O)NC(=O)[C@H](CSSC[C@H](NC(=O)[C@@H](N)Cc4ccc(O)cc4)C(=O)N[C@@H](CCC(N)=O)C(=O)N[C@@H](CCCCN)C(=O)N[C@@H](Cc4c[nH]c5ccccc45)C(=O)N[C@@H](CCSC)C(=O)N[C@@H](Cc4c[nH]c5ccccc45)C(=O)N[C@@H]([C@@H](C)O)C(=O)N3)NC2=O)C(=O)N[C@@H](CCCNC(=N)N)C(=O)N[C@@H](CC(C)C)C(=O)N[C@@H](Cc2c[nH]c3ccccc23)C(=O)N1)[C@@H](C)CC)C(=O)O`: the Retention_time is given as 18.47 min in data set [1] and 9.44 min in data set [3]. The Ratio IC50 in the data set on HEK293 stood at 2.
The like results for `[H][C@]12CSSC[C@@H](C(=O)N[C@@H](CCCCN)C(=O)N[C@@H](CCCCN)C(=O)N[C@@H](CCCCN)C(=O)N[C@@](C)(CC(C)C)C(=O)N[C@@H](Cc3c[nH]c4ccccc34)C(=O)O)NC(=O)[C@H](Cc3c[nH]c4ccccc34)NC(=O)[C@H](CC(C)C)NC(=O)[C@H](CCCNC(=N)N)NC(=O)[C@]3([H])CSSC[C@]([H])(NC(=O)[C@]([H])([C@@H](C)O)NC(=O)[C@H](Cc4c[nH]c5ccccc45)NC(=O)[C@H](CCSC)NC(=O)[C@H](Cc4c[nH]c5ccccc45)NC(=O)[C@H](CCCCN)NC(=O)[C@H](CCC(N)=O)NC(=O)[C@@H](NC(=O)[C@@H](N)Cc4ccc(O)cc4)CSSC[C@]([H])(NC1=O)C(=O)N[C@@H](CCC(=O)O)C(=O)NCC(=O)N[C@@H](CC(C)C)C(=O)N[C@@H](C(C)C)C(=O)N3)C(=O)N[C@@H](CC(=O)O)C(=O)N[C@@H](CO)C(=O)N[C@@H](C)C(=O)N[C@@H](CCCNC(=N)N)C(=O)N[C@@H](CCCCN)C(=O)N2` (HELM PEPTIDE1{Y.C.Q.K.W.M.W.T.C.D.S.A.R.K.C.C.E.G.L.V.C.R.L.W.C.K.K.K.[CC(C)C[C@](C)(N[*:1])C(=O)[*:2]].W}$PEPTIDE1,PEPTIDE1,2:R3-16:R3|PEPTIDE1,PEPTIDE1,9:R3-21:R3|PEPTIDE1,PEPTIDE1,15:R3-25:R3$$$V2.0) were, in that order, 15.29 min, 9.28 min and 3.5.
Take `[H][C@]12CSSC[C@@H](C(=O)N[C@@H](CCCCN)C(=O)N[C@@H](CCCCN)C(=O)N[C@@H](CCCCN)C(=O)N(C)[C@@H](CC(C)C)C(=O)N[C@H](C(=O)O)[C@@H](C)CC)NC(=O)[C@H](Cc3c[nH]c4ccccc34)NC(=O)[C@H](CC(C)C)NC(=O)[C@H](CCCNC(=N)N)NC(=O)[C@]3([H])CSSC[C@]([H])(NC(=O)[C@]([H])([C@@H](C)O)NC(=O)[C@H](Cc4c[nH]c5ccccc45)NC(=O)[C@H](CCSC)NC(=O)[C@H](Cc4c[nH]c5ccccc45)NC(=O)[C@H](CCCCN)NC(=O)[C@H](CCC(N)=O)NC(=O)[C@@H](NC(=O)[C@@H](N)Cc4ccc(O)cc4)CSSC[C@]([H])(NC1=O)C(=O)N[C@@H](CCC(=O)O)C(=O)NCC(=O)N[C@@H](CC(C)C)C(=O)N[C@@H](C(C)C)C(=O)N3)C(=O)N[C@@H](CC(=O)O)C(=O)N[C@@H](CO)C(=O)N[C@@H](C)C(=O)N[C@@H](CCCNC(=N)N)C(=O)N[C@@H](CCCCN)C(=O)N2` (HELM PEPTIDE1{Y.C.Q.K.W.M.W.T.C.D.S.A.R.K.C.C.E.G.L.V.C.R.L.W.C.K.K.K.[meL].I}$PEPTIDE1,PEPTIDE1,2:R3-16:R3|PEPTIDE1,PEPTIDE1,9:R3-21:R3|PEPTIDE1,PEPTIDE1,15:R3-25:R3$$$V2.0): the Retention_time in data set [1] came out at 14.4 min; in data set [3], 8.79 min. For the same compound, in the data set on HEK293, the Ratio IC50 turned out to be 2.8.

Usually IC50 stands for the concentration that inhibits the measured activity by half. High values mean lower potency, low ones higher potency.

The values above are taken from ChEMBL document CHEMBL3351726 (J Med Chem, 2014).
